5HT1E antag = 5-HT1E receptor antagonists, primary screen, cell-based, HTS | inhibition, % at 6 µM | 5-hydroxytryptamine receptor 1E (Homo sapiens), P28566 | AID 571, 2007 | CHO 5-HT1E Ga15 NFAT-bla reporter, FRET, antagonist | actives 0.99% (n = 65,000);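 active = inhibition above a set limit, the mean inhibition across every tested compound plus 3 SD, cut at about 29% in these data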;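 note: signal is the 460 over 535 nm emission ratio of beta-lactamase substrate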
Target sequence (P28566 whole entry, looked up): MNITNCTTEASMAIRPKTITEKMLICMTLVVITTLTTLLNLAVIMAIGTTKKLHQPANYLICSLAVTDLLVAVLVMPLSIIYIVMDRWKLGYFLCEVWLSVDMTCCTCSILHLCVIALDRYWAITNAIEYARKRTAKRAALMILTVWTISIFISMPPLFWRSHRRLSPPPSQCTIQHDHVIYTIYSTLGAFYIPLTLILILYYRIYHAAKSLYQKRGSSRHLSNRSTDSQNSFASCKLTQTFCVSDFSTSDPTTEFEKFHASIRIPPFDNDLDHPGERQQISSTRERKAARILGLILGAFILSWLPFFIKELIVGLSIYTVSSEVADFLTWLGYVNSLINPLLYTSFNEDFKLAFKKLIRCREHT
5HT1E ag = 5-HT1E receptor agonists, primary screen, cell-based, HTS; CHO 5-HT1E Ga15 NFAT-bla reporter, FRET; 0% DMSO wells, 100% control agonist wells; activation, % at 6 µM; actives 0.69% (n = 65,000); 5-hydroxytryptamine receptor 1E (Homo sapiens), P28566;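 active = activation above a set limit, the screen-wide mean activation plus 3 SD, cut at about 8.5% in these data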
S1P3 agonist = human S1P3 receptor agonists, primary screen, cell-based, primary and confirmation, NFAT-BLA reporter. Sphingosine 1-phosphate receptor 3 (Homo sapiens), Q99500. S1P3 NFAT-BLA reporter cells, agonism, FRET ratio; relative to 1 µM S1P, basal subtracted. activation, % at 4.5 µM. actives 0.1% (n = 60,000). AID 373, 2006;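 active = activation above the screen-wide mean plus 3 SD, cut at about 4.5% in these data, passing the limit was not always enough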
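Material: Human S1P3 NFAT-BLA reporter CHO cells | Incubation: Overnight plating, 4 h compound 37 °C, 2 h substrate RT | Signal: FRET β-lactamase substrate fluorescence, excitation 405 nm, 460/535 nm emission ratio, background-subtracted | Compound: 4.5 µM final, single dose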
S1P1 ag-PAM = S1P1 agonists and agonism potentiators, primary screen, cell-based, primary and confirmation screens, CRE-bla reporter; activation, % at 9.5 µM; AID 449, 2006; S1P1 CRE-bla cells, forskolin, beta-lactamase FRET, potentiator mode; S1P1 agonist co-added at EC20, 2 nM; 100% = saturating reference agonist, 0% = basal; actives 0.57% (n = 56,000); Sphingosine 1-phosphate receptor 1 (Homo sapiens), P21453;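 active = activation above a cutoff set at the mean activation of all tested compounds plus 3 SD, cut at about 54% in these data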;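 note: forskolin at 4 µM as EC80 and the EC20 agonist is SEW2871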
HTR1A agonist = human 5-HT1a receptor agonists, primary screen, cell-based, CHO, Ga15 NFAT-bla reporter | actives 0.56% (n = 65,000) | activation, % at 10 µM | 5-hydroxytryptamine receptor 1A (Homo sapiens), P08908 | CHO 5-HT1a Ga15 NFAT-bla reporter, FRET ratio; 0% basal, 100% maximal reference agonist;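 active = activation above the screen-wide mean activation plus 3 SD, cut at about 19% in these data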
5-HT1A blocker = human 5-HT1a receptor antagonists, primary screen, cell-based, CHO, Ga15 NFAT-bla reporter; CHO 5-HT1a Ga15 NFAT-bla reporter, antagonist mode; inhibition, % at 10 µM; actives 0.68% (n = 62,000); AID 612, 2007;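 active = inhibition above the mean of all tested compounds plus 3 SD, cut at about 43% in these data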;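 note: receptor stimulated by 5-CT agonist at 100 nM near EC80; beta-lactamase reporter measured by ratiometric fluorescence of a cleavable substrate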
Each line names hits and unclear results; the compound was inactive in the other large screens. A selection: hits, their analogues and other compounds. The true share with any hit is near 3%.

CCOc1ccc(CCNS(=O)(=O)c2cnc[nH]2)cc1OCC	5HT1E antag 31
Cc1ccccc1-n1nnnc1-c1ccccc1	none
COCCCNC(=O)CS(=O)Cc1nc(-c2cccc(OC)c2)oc1C (stereo not given)	5HT1E ag 8.9
CCCc1nc2oc(C(=O)OCC)c(N)c2c2c1COC(C)(C)C2	none
CSc1nnc(Cn2c(=O)sc3ccccc32)n1CCc1ccccc1	none
CCC(CC)C(=O)Nc1cc(=O)n(C)c(=O)n1C	HTR1A agonist 36
CCOC(=O)C1CCN(CC(=O)Nc2c(C(=O)OC)[nH]c3ccc(Cl)cc23)CC1	5HT1E antag 28.7
CCn1c2ccccc2c2nc3cc(S(=O)(=O)N4CCOCC4)ccc3nc21	5HT1E antag 49.8
CC(C)c1ccc(NC(=O)COC(=O)C2=COCCO2)cc1	none
O=C(CSc1nnnn1C1CCCCC1)NCc1cccc(C(=O)O)c1	none
CC(=O)c1cccc(NC(=O)c2nccnc2C(=O)O)c1	HTR1A agonist 109.1
O=C(CSc1ncnc2c1oc1ccccc12)N1CCCc2ccccc21	S1P1 ag-PAM 64.9
O=c1/c(=C\c2cccnc2)sc2nc3ccccc3n12	none
CCOC(=O)C1=C(N)Oc2cc(C)n(CCc3ccc(OC)c(OC)c3)c(=O)c2C1c1cccnc1 (stereo not given)	5HT1E antag 30.5
Brc1ccc2[nH]c3nc(SCCN4CCOCC4)nnc3c2c1	5HT1E antag 35.7
Cc1nc2nc(-c3cccs3)cn2nc1C	5HT1E antag 39
Clc1ccc(C(c2nnnn2C2CCCC2)N2CCSCC2)cc1 (stereo not given)	5-HT1A blocker 50.1
c1ccn2cc(CSC3=NCCS3)nc2c1	none
COC(=O)CN(c1ccc(OC)cc1)S(=O)(=O)c1ccc(OC)c(OC)c1	HTR1A agonist 20 (no result: S1P1 ag-PAM)
Cc1nn(-c2nc3ccccc3s2)c(N)c1-c1ccccc1	S1P1 ag-PAM 95
O=S(=O)(Nc1cccnc1)c1cc(Cl)ccc1Cl	none
O=C(O)CN1C(=O)Nc2ccc(Br)cc2C1c1ccccc1 (stereo not given)	5HT1E antag 32 (no result: S1P3 agonist, S1P1 ag-PAM)
CCOC(=O)c1c(N)sc(C(=O)N2CCCC(C(N)=O)C2)c1C (stereo not given)	none
Cc1ccc(CNC(=O)c2cc3c(=O)n4ccccc4nc3n(Cc3ccco3)c2=N)cc1	none (no result: 5-HT1A blocker)
O=C(C1CCCN(S(=O)(=O)c2ccc(Cl)cc2)C1)N(Cc1cccs1)C1CC1 (stereo not given)	none
Cc1cc(C(=O)COc2ncnc3sccc23)c(C)n1C1CC1	HTR1A agonist 19
CN1CCCC(OC(=O)c2cc(Cl)ccc2Cl)C1 (stereo not given)	5HT1E ag 13
COc1ccc(OC)c(N=c2oc3cc(O)ccc3cc2C(N)=O)c1	5HT1E ag 12, HTR1A agonist 39
O=C(Nc1ccc(CN2CCOCC2)cc1)c1cc2ccccn2n1	none
c1ccc2nc3c(nc2c1)c1ccccc1n3CCN1CCOCC1	none
N=c1sccn1CC(=O)Nc1ccccc1-c1ccccc1	none (no result: S1P3 agonist, S1P1 ag-PAM)
CCn1c(CNC(=O)c2ccco2)nnc1SCC(=O)Nc1cc(C(F)(F)F)ccc1Cl	HTR1A agonist 54
O=S(=O)(NCc1ccc2c(c1)OCO2)c1cnc[nH]1	none
CCOC(=O)C1=C(C)NC(=O)NC1c1c(OCC(=O)N2CCCCC2)ccc2ccccc12 (stereo not given)	none
CCCn1c(NCc2ccco2)nc2ccccc21	none
COc1ccc2nc(SCC(N)=O)[nH]c2c1	none
COc1ccccc1C(=O)NC(=Nc1nc2ccccc2o1)NC(=O)c1ccccc1OC	5HT1E antag 41 (no result: 5-HT1A blocker)
Cn1c(=O)cc(OCCCC(=O)NCCN2CCN(c3ccccc3F)CC2)c2ccccc21	none
CCOC(=O)c1ccc2nc(NC(=O)c3ccco3)sc2c1	S1P1 ag-PAM 63.2
CCOC(=O)c1c(-c2ccc(C)o2)csc1NC(=O)CSc1nnnn1-c1ccccc1	none
Cc1nc(Nc2nc(-c3ccccc3)cc(=O)[nH]2)nc2ccccc12	none
N#Cc1c(-c2ccco2)cc(C2CC2)nc1N	none (no result: 5-HT1A blocker)
COc1ccc(-c2noc(-c3ccccc3C(=O)Nc3cccc(OC)c3)n2)cc1	none
Cc1cc(=O)oc2cc3c(cc12)OCCN3	5HT1E ag 12.2, HTR1A agonist 25.4
O=C(CN(CCc1ccccc1)C(=O)CNS(=O)(=O)c1ccc(F)cc1)NCc1ccco1	none
CCOC(=O)N1CCN(C(=O)C2COc3ccccc3O2)CC1 (stereo not given)	none (no result: S1P3 agonist, S1P1 ag-PAM)
COc1ccc(-c2nc(-c3cccc(C)c3)no2)cc1OC	S1P1 ag-PAM 108
O=C1c2[nH]nc(-c3ccccc3O)c2C(c2ccccc2F)N1Cc1ccco1 (stereo not given)	5-HT1A blocker 43
c1ccc(-c2ccc(-c3nc(-c4cccnc4)no3)cc2)cc1	S1P1 ag-PAM 81.5
CCCCOc1ncnc2c1[nH]c1ccc(F)cc12	S1P1 ag-PAM 116
O=C1C2C3C=CC(CO)(O3)C2C(=O)N1c1ccc(-c2ccccc2)cc1 (stereo not given)	5HT1E antag 61, 5-HT1A blocker 88 (no result: S1P3 agonist, S1P1 ag-PAM)
CCCC(c1nnnn1Cc1ccco1)N1CCN(c2cc(Cl)ccc2C)CC1 (stereo not given)	5-HT1A blocker 51
Nc1nnnn1/N=C/C(Br)=C/c1ccccc1	5HT1E antag 48, 5-HT1A blocker 85
O=C(NCCOc1nc(N2CCCCC2)nc(N2CCOCC2)n1)Nc1ccccc1	none (no result: S1P1 ag-PAM)
Cc1cnc(NC(=O)CN(C)S(=O)(=O)c2ccc(Cl)cc2)s1	none
CCN1CCCC1CNC(=O)CCNC(=O)c1cc(OC)c(OC)c(OC)c1 (stereo not given)	none
O=c1cc(N2CCc3ccccc3C2)[nH]c(=O)n1-c1ccc(Br)cc1	none (no result: S1P3 agonist, S1P1 ag-PAM)
Cc1ccccc1Cn1cc(NC(=O)c2noc3c2CC(C(C)(C)C)CC3)cn1 (stereo not given)	HTR1A agonist 26
COc1ccccc1-c1cc(C(F)(F)F)nc(N2CCCC2)n1	none (no result: S1P3 agonist, S1P1 ag-PAM)

Source: PubChem (The Scripps Research Institute Molecular Screening Center)
